One assay deals with Plasmodium falciparum. Nature of the assay: Antiprotozoal activity against Plasmodium falciparum K1. The format is functional, organism-based.
Assay [1] has as its system Trypanosoma brucei rhodesiense. Kind of assay: Antitrypanosomal activity against Trypanosoma brucei rhodesiense STIB900 infected mouse model assessed as survival at 5 mg/kg, ip after 4 days. The settings on record: route intraperitoneal. The format is functional. The gist of the method: (§1)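 Acute African trypanosomiasis model in mice infected with T. b. rhodesiense STIB900. Diamidines were given intraperitoneally and prodrugs orally, dosed over 4 days. Read-outs were cures (mice surviving parasite-free for 60 days, out of 4) and average days of survival, compared against untreated infected controls.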

The subject of assay [2] is Trypanosoma brucei rhodesiense. Kind of assay: Antiprotozoan activity against Trypanosoma brucei rhodesiense STIB900. The format is functional, organism-based.
Assay [3] has as its system Trypanosoma brucei rhodesiense. Nature of the assay: Antitrypanosomal activity against Trypanosoma brucei rhodesiense STIB900 infected mouse model assessed as survival at 25 mg/kg, po after 4 days. The format is functional. In outline:
as §1

For the next assay, the system named is L6. Kind of assay: Cytotoxicity against rat L6 cells. The format is cell-based.
Assay [4] in a line: Binding affinity to DNA.
The subject of assay [5] is Trypanosoma brucei rhodesiense. Kind of assay: Antitrypanosomal activity against Trypanosoma brucei rhodesiense STIB900 infected mouse model assessed as survival at 20 mg/kg, ip after 4 days. The format is functional. The following applies: route intraperitoneal. In outline:
as §1

Assay [6] deals with Trypanosoma brucei rhodesiense. Kind of assay: Antitrypanosomal activity against Trypanosoma brucei rhodesiense STIB900 infected mouse model assessed as survival at 5 mg/kg, po after 4 days. The format is functional. The gist of the method: as §1

Molecules are shown by their SMILES.

By IC50 is commonly meant the concentration needed to halve the response being measured. A lower IC50 goes with inhibition by little substance. `N=C(N)c1ccc(-c2ccc(-c3ccc(C(=N)N)cn3)o2)cc1`: the IC50 (in the assay with Plasmodium falciparum; in assay [2]) was 6.5 nM each time. Also, the Survival in assay [1] was greater than 54.5 days.

For the compound `CO/N=C(\N)c1ccc(-c2cn3cc(-c4ccc(/C(N)=N\OC)cc4)nc3c(C)c2C)cc1`, the values for the IC50 (in the assay on Plasmodium falciparum; in assay [2]) were 3250 nM and 7210 nM, respectively. For the same compound, the Survival in assay [3] amounted to 15.5 days.

For the compound `CO/N=C(\N)c1ccc(-c2ccc3nc(-c4ccc(/C(N)=N\OC)cc4)cn3c2)cc1`, the IC50 with Plasmodium falciparum was 181 nM; in the assay on L6, 6900 nM; in assay [2], 825 nM. Further, the Survival in assay [3] was determined as 10.75 days.

As for `Cc1c(-c2ccc(C(=N)N)cc2)cn2cc(-c3ccc(C(=N)N)cc3)nc2c1C`, the IC50 in the assay on Plasmodium falciparum is 63 nM; with L6 it was 4700 nM; in assay [2], 15 nM. In assay [1], the Survival is greater than 39.5 days.

The term Kd denotes the free concentration of one partner at which half of the binding sites on the other are occupied at equilibrium, for simple one-to-one binding. Read a high Kd as weaker binding. Take `N=C(N)c1ccc(-c2cn3c(n2)CCC(c2ccc(C(=N)N)cc2)C3)cc1` (stereo not given): the values for the half-inhibitory concentration (IC50) (in the assay with Plasmodium falciparum; in the assay on L6; in assay [2]) were 85 nM, 8900 nM and 14 nM, respectively. The Survival in assay [1] is 31.25 days; in assay [5], greater than 60 days. The same compound displayed a Kd in assay [4] of 250 nM.

As for `CO/N=C(\N)c1ccc(-c2cn3cc(-c4ccc(/C(N)=N\OC)cc4)nc3cc2C)cc1`, the 50% inhibitory concentration (IC50) was found to be 880 nM in the assay on Plasmodium falciparum, 17000 nM in the assay with L6 and 1740 nM in assay [2]. Moreover, the Survival in assay [3] stood at 14.5 days.

As for `CO/N=C(\N)c1ccc(-c2cc(C)c3nc(-c4ccc(/C(N)=N\OC)cc4)cn3c2)cc1`, the half-inhibitory concentration (IC50) in the assay on Plasmodium falciparum stood at 614 nM; in the assay with L6 it was 9500 nM; in assay [2] it was 2370 nM. Further, in assay [3], the Survival was greater than 20.25 days.

`Cc1cc(-c2ccc(C(=N)N)cc2)cn2cc(-c3ccc(C(=N)N)cc3)nc12`: the concentration for half-maximal inhibition (IC50) in the assay on Plasmodium falciparum stood at 23 nM; in the assay with L6 it was 7400 nM; in assay [2], 38 nM. In addition, in assay [1], the Survival was 14.75 days.

Turning to `CO/N=C(\N)c1ccc(-c2ccc(-c3ccc(/C(N)=N/OC)cn3)o2)cc1`, the Survival in assay [6] and in assay [3] was greater than 60 days each time.

Consider `N=C(N)c1ccc(-c2ccc3nc(-c4ccc(C(=N)N)cc4)cn3c2)cc1`, for which the half-maximal inhibitory concentration (IC50) in the assay on Plasmodium falciparum came out at 92 nM; with L6, 2500 nM; in assay [2], 7.5 nM. In addition, the dissociation constant (Kd) in assay [4] was found to be 20 nM. Moreover, the Survival in assay [5] came out at 22 days.

Regarding `Cc1cc2nc(-c3ccc(C(=N)N)cc3)cn2cc1-c1ccc(C(=N)N)cc1`, the half-inhibitory concentration (IC50) in the assay on Plasmodium falciparum stood at 27 nM; in the assay on L6, 6800 nM; in assay [2], 13 nM. Further, the Survival in assay [1] was greater than 37.25 days.

As to `N=C(N)c1ccc(-c2ccc(-c3ccc(C(=N)N)cc3)o2)cc1` [FURAMIDINE], in assay [1], the Survival came to 35.5 days.

As for `CONC(=N)c1ccc(-c2ccc(-c3ccc(C(=N)NOC)cc3)o2)cc1` [PAFURAMIDINE], the Survival in assay [3] was greater than 60 days.

These data come from ChEMBL document CHEMBL1143929, “Synthesis and antiprotozoal activity of novel bis-benzamidino imidazo[1,2-a]pyridines and 5,6,7,8-tetrahydro-imidazo[1,2-a]pyridines” (Bioorg Med Chem, 2008).
